Data set [1] in a line: Mono-oxidation of isobavachin by MLM, enzyme kinetics. The class given is in vitro ADME, mice.
Another data set concerns the target T1, CYP2C8 (Homo sapiens, UniProt P10632).
T1 sequence (P10632 1-490): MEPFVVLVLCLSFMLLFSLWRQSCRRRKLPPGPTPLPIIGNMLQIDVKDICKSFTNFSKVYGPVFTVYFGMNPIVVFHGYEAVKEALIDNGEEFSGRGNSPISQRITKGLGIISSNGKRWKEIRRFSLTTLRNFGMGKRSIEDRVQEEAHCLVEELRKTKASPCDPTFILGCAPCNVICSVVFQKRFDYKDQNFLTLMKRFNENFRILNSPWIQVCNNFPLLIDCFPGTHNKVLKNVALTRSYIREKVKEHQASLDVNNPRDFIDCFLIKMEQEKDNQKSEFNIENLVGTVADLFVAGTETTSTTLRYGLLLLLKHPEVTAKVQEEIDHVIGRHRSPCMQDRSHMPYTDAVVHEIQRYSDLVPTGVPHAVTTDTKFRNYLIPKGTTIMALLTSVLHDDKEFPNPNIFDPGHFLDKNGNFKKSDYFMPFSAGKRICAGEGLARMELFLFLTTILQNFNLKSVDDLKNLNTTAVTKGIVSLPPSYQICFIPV
Briefly: Inhibition of CYP2C8. The class given is in vitro ADME. As to conditions: isobavachin 1, 10, 100 μM; substrate paclitaxel (60 μM). In outline: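 Recombinant human CYPs (CYP1A2 and 3A4 at 0.05 mg/ml; CYP2C8 and 2E1 at 0.1 mg/ml) with probe substrate in Tris-HCl 50 mM pH 7.4, MgCl2 5 mM and NADPH 1 mM at 37 °C for 60 min. Run without (control) or with test compound at 1, 10 or 100 μM. Acetonitrile stop; metabolite by UHPLC-TQD-MS; activity versus control, triplicate.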

The next data set concerns the target T2, UGT1A6 (Homo sapiens, UniProt P19224).
T2 sequence (P19224 27-532): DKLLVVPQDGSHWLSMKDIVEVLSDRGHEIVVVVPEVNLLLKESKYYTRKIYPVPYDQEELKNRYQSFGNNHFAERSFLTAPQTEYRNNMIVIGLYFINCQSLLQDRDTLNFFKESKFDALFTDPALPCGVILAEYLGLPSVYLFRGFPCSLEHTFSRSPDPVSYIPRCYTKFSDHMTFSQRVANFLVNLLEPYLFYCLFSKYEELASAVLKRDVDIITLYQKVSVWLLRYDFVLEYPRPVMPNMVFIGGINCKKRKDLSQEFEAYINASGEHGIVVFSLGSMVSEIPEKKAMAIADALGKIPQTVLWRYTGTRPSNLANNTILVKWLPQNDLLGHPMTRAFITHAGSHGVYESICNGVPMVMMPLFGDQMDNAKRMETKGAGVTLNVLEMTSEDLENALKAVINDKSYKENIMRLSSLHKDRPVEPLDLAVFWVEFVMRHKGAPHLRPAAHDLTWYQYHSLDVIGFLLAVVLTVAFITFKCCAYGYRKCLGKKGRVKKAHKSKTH
Description: Glucuronidation of isobavachin by recombinant UGT1A6, enzyme kinetics. Format: in vitro ADME. As to conditions: substrate inhibition constant, substrate inhibition model.

The next data set has as its target T3, UGT1A7 (Homo sapiens, UniProt Q9HAW7).
T3 sequence (Q9HAW7 26-530): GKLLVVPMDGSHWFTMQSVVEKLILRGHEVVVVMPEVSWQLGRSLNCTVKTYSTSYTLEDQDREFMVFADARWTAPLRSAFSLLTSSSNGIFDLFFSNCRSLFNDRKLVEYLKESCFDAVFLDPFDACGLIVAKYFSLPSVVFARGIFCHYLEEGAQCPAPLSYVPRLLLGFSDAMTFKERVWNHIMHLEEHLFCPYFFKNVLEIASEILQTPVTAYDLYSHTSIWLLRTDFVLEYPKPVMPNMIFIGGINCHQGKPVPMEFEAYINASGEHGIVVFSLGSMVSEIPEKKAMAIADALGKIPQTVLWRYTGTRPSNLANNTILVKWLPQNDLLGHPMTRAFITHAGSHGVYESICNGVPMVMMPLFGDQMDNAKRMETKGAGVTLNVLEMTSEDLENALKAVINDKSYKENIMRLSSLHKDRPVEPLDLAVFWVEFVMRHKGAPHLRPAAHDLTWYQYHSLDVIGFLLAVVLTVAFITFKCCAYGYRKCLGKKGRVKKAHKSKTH
Description: Glucuronidation of isobavachin by recombinant UGT1A7, enzyme kinetics. The class given is in vitro ADME. As to conditions: formation of G1, substrate inhibition model.

The nature of data set [2]: Glucuronidation of isobavachin by MLM, enzyme kinetics. Format: in vitro ADME, mice.
The target in the next data set is T4, UGT1A1 (Homo sapiens, UniProt P22309).
T4 sequence (P22309 26-533): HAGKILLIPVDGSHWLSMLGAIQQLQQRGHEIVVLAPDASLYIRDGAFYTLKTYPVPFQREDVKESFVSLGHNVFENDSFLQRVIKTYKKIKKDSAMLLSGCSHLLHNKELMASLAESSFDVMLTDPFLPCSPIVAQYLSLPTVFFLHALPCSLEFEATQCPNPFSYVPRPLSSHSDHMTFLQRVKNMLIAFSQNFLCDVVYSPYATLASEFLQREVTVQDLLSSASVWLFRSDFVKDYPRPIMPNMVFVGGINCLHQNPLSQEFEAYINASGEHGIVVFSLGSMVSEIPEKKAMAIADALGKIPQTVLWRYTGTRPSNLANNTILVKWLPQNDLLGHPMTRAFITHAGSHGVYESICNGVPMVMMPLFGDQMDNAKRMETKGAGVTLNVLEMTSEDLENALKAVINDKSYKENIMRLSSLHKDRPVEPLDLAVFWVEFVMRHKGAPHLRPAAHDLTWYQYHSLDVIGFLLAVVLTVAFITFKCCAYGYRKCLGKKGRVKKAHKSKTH
Briefly: Inhibition of UGT1A1. The class given is in vitro ADME.

For data set [3] the following is noted: intragastric administration of Psoraleae Fructus extracts (1.2 g/kg); cited from earlier work.

“And” between values parts separate entries of the source, which are not always exact repeats. Equal entries are not always repeated.

By IC50 is commonly meant the concentration needed to halve the response being measured. On to `CC(C)=CCc1c(O)ccc2c1O[C@H](c1ccc(O)cc1)CC2=O` [isobavachin], for which the “CLint (CLmax)” value in data set [1] (formation of M1, Michaelis–Menten model) is 35.46 μl/min per mg and 35.46 ± 5.98 μl/min per mg; in data set [1] (formation of M2, substrate inhibition model) it was 64.32 μl/min per mg and 64.32 ± 17.18 μl/min per mg; in data set [1] (formation of M3, substrate inhibition model) it was 47.43 μl/min per mg and 47.43 ± 7.99 μl/min per mg; on UGT1A7, 109.18 ± 24.17 μl/min per mg; in data set [2] (formation of G1, Michaelis–Menten model), 144.94 ± 11.20 μl/min per mg; in data set [2] (formation of G2, substrate inhibition model), 29.60 ± 9.00 μl/min per mg. Also, at CYP2C8, the inhibitory effects entry is on record as “negligible or weak”. Further, the Ki at UGT1A6 (formation of G1) was 21.97 ± 5.84 µM; on UGT1A6 (formation of G2), 12.71 ± 2.60 µM; at UGT1A7 (substrate inhibition constant), 27.54 ± 5.39 µM; at UGT1A1 (Ki, substrate estradiol, competitive model (selected, smallest AIC and SC)), 3.05 ± 0.41 µM. For the same compound, the Vmax on UGT1A7 was 3593.00 ± 487.20 pmol/min per mg. Also, 1.53 ± 0.39 µM corresponded to half-maximal inhibition against UGT1A1 (IC50). The residual activities on UGT1A1 (10 μM isobavachin) is recorded as 4.58 % of the negative control. Further, the Inhibition type result at UGT1A1 (based on the smallest AIC and SC values) is given as “competitive inhibition”. The α on UGT1A1 (substrate estradiol, mixed-type model) is recorded as 8.01 ± 2.56. In addition, the exposure result in data set [3] is reported as “about 13.2 nM”.

Source of the values: PMC8861878 (The Journal of pharmacy and pharmacology, 2020).
